This is an account of results in ChEMBL document CHEMBL1158824, “Using jasplakinolide to turn on pathways that enable the isolation of new chaetoglobosins from Phomospis asparagi” (J Nat Prod, 2005).

Calls of active or inactive are those of the source. The rule behind the calls is not given here.

One series relates to MC-38. The series is described as follows: Cytotoxicity against mouse C38 cells assessed as zone units at 15 ug/disk by disk diffusion soft agar assay. In kind it is functional. Put shortly: (§1)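 Disk diffusion soft agar colony formation assay at 15 μg/disk; cytotoxicity read as zone units. Cells: L1210 murine leukemia, C38 murine colon, CFU-GM normal bone marrow. Samples called solid tumor selective when the solid tumor zone exceeds the normal-cell or leukemia zone by more than 250 units.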
A general note: Agar diffusion results depend on both activity and mobility in agar.

A short description of series [1]: Cytotoxicity against mouse CFU-GM cells assessed as zone units at 15 ug/disk by disk diffusion soft agar assay. In kind it is cell-based. The essentials:
as §1

For series [2], the system named is A10. The series is described as follows: Antimicrofilament activity in rat A10 cells assessed as loss of microfilament at 1 ug/ml by rhodamine-phalloidin staining. In kind it is functional, cell-based. The essentials:
(§2)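 A-10 rat aortic smooth muscle cells treated with compound, then fixed; microfilament network scored as loss, additional loss, total loss, or cell loss, at the concentration given in each line.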

In series [3] the test system is A10. The series can be described thus: Antimicrofilament activity in rat A10 cells assessed as loss of microfilament at 2.5 ug/ml by rhodamine-phalloidin staining. In kind it is functional, cell-based. The essentials:
as §2

The test system of series [4] is A10. The series is described as follows: Antimicrofilament activity in rat A10 cells assessed as total loss of microfilament at 5 ug/ml by rhodamine-phalloidin staining. In kind it is functional, cell-based. Put shortly: as §2
The next series concerns L1210. The series can be described thus: Cytotoxicity against mouse L1210 cells assessed as zone units at 15 ug/disk by disk diffusion soft agar assay. In kind it is functional. Put shortly:
as §1

The test system of series [5] is A10. The series is described as follows: Antimicrofilament activity in rat A10 cells assessed as loss of microfilament at 10 ug/ml by rhodamine-phalloidin staining. It is filed as functional, cell-based. Put shortly: as §2
Series [6] concerns A10. The series is described as follows: Antimicrofilament activity in rat A10 cells assessed as cell loss at 10 ug/ml by rhodamine-phalloidin staining. In kind it is functional, cell-based. Put shortly:
as §2

Series [7] relates to A10. The series is described as follows: Antimicrofilament activity in rat A10 cells assessed as loss of microfilament at 15 ug/ml by rhodamine-phalloidin staining. It is filed as functional, cell-based. The essentials:
as §2

The test system of series [8] is A10. The series is described as follows: Antimicrofilament activity in rat A10 cells assessed as cell loss at 15 ug/ml by rhodamine-phalloidin staining. It is filed as functional, cell-based. Put shortly: as §2
For series [9], the system named is A10. The series is described as follows: Antimicrofilament activity in rat A10 cells assessed as total loss of microfilament at 25 ug/ml by rhodamine-phalloidin staining. It is filed as functional, cell-based. The essentials:
as §2

The test system of series [10] is A10. The series can be described thus: Antimicrofilament activity in rat A10 cells assessed as cell loss at 25 ug/ml by rhodamine-phalloidin staining. In kind it is functional, cell-based. The essentials: as §2

Take `CC[C@@H]1C(C)=C[C@@H]2/C=C/C[C@H](C)/C=C(\C)[C@@H](O)[C@@H](O)/C=C/C(=O)[C@]23C(=O)N[C@@H]([C@H](C)c2c[nH]c4ccccc24)[C@H]13`: the values for the Activity (with MC-38; in [1]; with L1210) were 400 Zone units, 500 Zone units and 500 Zone units, respectively. The outcome in the series on A10 [2], in the series with A10 [3] and with A10 [4] was Active.

Take `CC[C@@H]1C(C)=C[C@@H]2/C=C/C[C@H](C)/C=C(\C)[C@@H](O)C(=O)/C=C/C(=O)[C@]23C(=O)N[C@@H]([C@H](C)c2c[nH]c4ccccc24)[C@H]13`: the Activity in the series with MC-38 is given as 350 Zone units; in series [1], 250 Zone units; with L1210, 250 Zone units.

`CC[C@@H]1C(C)=C[C@@H]2/C=C/C[C@H](C)/C=C(\C)CC/C=C/C(=O)[C@]23C(=O)N[C@@H]([C@H](C)c2c[nH]c4ccccc24)[C@H]13`: the Activity in the series with MC-38 is 150 Zone units. Moreover, the outcome in the series on A10 [5], in the series with A10 [6], in the series on A10 [7], in the series with A10 [8], with A10 [9] and in the series on A10 [10] was Active.
